Assay outcomes from PubChem BioAssay.
TbMetRS inhib: Trypanosoma brucei MetRS inhibition; 360,000 compounds, 0.4% hits; purified T. brucei MetRS, ATP depletion, Kinase-Glo luminescence; inhibition, % at 11.9 µM; AID 624268;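 active = inhibition above a per-plate cutoff of the control wells' mean inhibition plus 3 SD, cut at about 5.5% in these data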
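Measured by: Kinase-Glo luciferase luminescence reporting remaining unconsumed ATP. Material: purified T. brucei MetRS enzyme. Doses: 11.9 µM compound single dose, 0.9% DMSO. Medium: HEPES buffer containing pyrophosphatase, BSA, spermine, DTT. Times: 15 min preincubation, 2 h reaction, all 25 °C. Reagent: methionine, ATP and bulk E. coli tRNA.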
UCH37 inh: blocks the human deubiquitinase UCH37; Q9Y5K5; purified proteasome/UCH37, Ub-AMC cleavage fluorescence; inhibition, % (no concentration beside the values); 330,000 compounds, 0.33% hits; AID 588478;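 active = mean inhibition over replicate wells above about 20%, limit read from the data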
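Material: human UCH37 enzyme supplied as purified proteasome complex / Amount: 0.15 nM proteasome as dispensed / Buffer or medium: pH 7.4 Tris-HCl (50 mM) with ovalbumin, ATP-MgCl2, DTT / Times: preincubation 30 min, reaction 25 min, room temperature / Technique: AMC fluorescence from Ub-AMC cleavage, excitation 355 nm, emission 460 nm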
Rin1-Abl PPI inh: inhibitors of human Rin1-Abl protein interaction | AID 588664 | 360,000 compounds, 0.4% hits | TR-FRET Rin1/Abl binding, biochemical | P00519+Q13671 | inhibition, % at 7.35 µM; in the data active = inhibition above about 5%, passing the limit was not always enough
ATG4B inh: inhibitors of human ATG4B cysteine protease | Q9Y4P1 | AID 504462 | 340,000 compounds, 0.51% hits | ATG4B cleavage of LC3-PLA2, NBD-HPC fluorescence, 1 h | inhibition, % at 8.33 µM; in the data active = inhibition above about 40%
Target sequence (Q9Y4P1 whole entry, looked up): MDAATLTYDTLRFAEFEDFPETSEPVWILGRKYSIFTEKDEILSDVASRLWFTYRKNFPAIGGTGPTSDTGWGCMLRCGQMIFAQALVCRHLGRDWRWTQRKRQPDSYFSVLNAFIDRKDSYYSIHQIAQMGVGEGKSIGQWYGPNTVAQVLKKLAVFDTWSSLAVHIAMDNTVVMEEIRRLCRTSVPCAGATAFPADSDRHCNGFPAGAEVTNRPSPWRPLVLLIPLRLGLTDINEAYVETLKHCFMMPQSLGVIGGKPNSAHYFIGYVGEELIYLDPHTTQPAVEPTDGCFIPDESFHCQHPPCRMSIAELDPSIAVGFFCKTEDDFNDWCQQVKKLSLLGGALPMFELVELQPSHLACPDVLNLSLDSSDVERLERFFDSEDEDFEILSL
Tb MetRS conf: confirmation of Trypanosoma brucei MetRS inhibitors | shares compounds with TbMetRS inhib | T. brucei MetRS enzyme, luminescence (ATP depletion) | inhibition, % at 11.9 µM | 1,400 compounds, 93% hits; in the data active = inhibition above about 7%
Jurkat cytotox: counter-screen for T. brucei MetRS inhibitors: Jurkat cell cytotoxicity. shares compounds with TbMetRS inhib. Jurkat cells viability, ATP luminescence. inhibition, % at 8.3 µM. 1,400 compounds, 12% hits. AID 624413; in the data active = inhibition above about 15%
Tb MetRS inh FP: inhibits T. brucei methionyl tRNA synthetase in orthogonal FP test. inhibition, % at 11.9 µM. shares compounds with TbMetRS inhib. purified T. brucei MetRS, fluorescence polarization. AID 651607. 1,400 compounds, 44% hits; in the data active = inhibition above about 17%
A number is an active result; - = inactive; . = not tested or not shown. Sampled rows, rich in hits. Any-hit rate of the full collection: about 1.4%.

SMILES | TbMetRS inhib | UCH37 inh | Rin1-Abl PPI inh | ATG4B inh | Tb MetRS conf | Jurkat cytotox | Tb MetRS inh FP
CCn1c(COc2ccc(Cl)cc2)nnc1SCc1nc2ccccc2[nH]1 | 54 | - | - | - | 58 | - | 36
CCOc1cc(/C=C2\SC(=O)N=C2N)ccc1O | 32 | - | - | - | 44 | - | 19
O=C(NCc1ccco1)c1cccc(Nc2nc3ccc(Br)cc3[nH]2)c1 | 10 | - | - | - | 40 | - | 32
CCOc1ccc(C(=O)Nc2cc(-c3nc4ccccc4[nH]3)ccc2Cl)cc1[N+](=O)[O-] | 7.7 | - | - | - | 14 | - | -
COCCNC(=O)CSc1ccc(-c2nc3ccccc3[nH]2)cn1 | 11 | - | - | - | 19 | - | -
C#Cc1ccc([C@H]2C=C(C(=O)N3CCOCC3)O[C@@H](OCC)[C@@H]2CCCO)cc1 | - | - | - | - | . | . | .
COc1cc(/C=C/C(=O)OCC(=O)c2c[nH]c3ccccc23)ccc1OC(F)F | 6.3 | - | - | - | 13 | - | 36
CCCN1CN(Cc2ccco2)c2nc3ccccc3n2C1 | 20 | - | - | - | 17 | - | -
CCOc1cc(/C=C2\SC(=S)N(NS(=O)(=O)c3ccccc3)C2=O)ccc1O | 9.0 | - | - | - | 19 | - | 24
O=c1cc(CO)oc(C(Nc2ccccn2)c2ccccc2Cl)c1O (stereo not given) | - | - | - | - | . | . | .
Cc1cccc(-c2nc3ccccc3c(=O)n2NC(=S)N(C)C)c1 | - | - | - | - | . | . | .
O=C(CCNC(=O)C1CCN(S(=O)(=O)c2ccccc2)CC1)NCc1cccc(C(F)(F)F)c1 | - | - | - | - | . | . | .
Cc1cc(/C=C(/C#N)c2nc3ccccc3[nH]2)c(C)n1-c1cc(C(=O)O)cc(C(=O)O)c1 | 5.8 | - | - | - | 37 | - | -
CCCCc1c(-c2ccccc2OC)ncn1CCc1cccc(OC)c1 | 9.9 | . | . | . | 23 | 36 | -
CCC(=NNc1ccc([N+](=O)[O-])cc1[N+](=O)[O-])c1ccccc1 | - | . | - | . | . | . | .
COc1ccc(N(C(=O)c2ccncc2)S(=O)(=O)c2cccs2)cc1 | - | - | - | - | . | . | .
CCOC(=O)c1c(-c2ccc(OC)cc2)csc1N=CC1=C(O)CCCC1=O | . | - | . | . | . | . | .
O=C(Cn1cnc2ccccc21)Nc1cccc([N+](=O)[O-])c1 | 81 | . | - | - | 95 | - | 71
C[C@@H]1NC(=O)c2cc([N+](=O)[O-])cc(I)c2NCC[C@@H](C(N)=O)NC(=O)[C@H](CC(N)=O)NC1=O | - | - | - | - | . | . | .
CC1=C/C(=C\c2ccc(Br)o2)C(=O)O1 | - | - | - | - | . | . | .
O=C(Nc1ccccc1)Nc1ncc([N+](=O)[O-])s1 | 6.4 | - | - | - | 10 | 63 | -
O=C1N(Cc2cccc(Cl)c2)C[C@@H]2C[C@@H](c3cccc4ncccc34)N3CCC[C@@]123 | - | - | - | - | . | . | .
Cc1ccc(NC(=O)CSc2nnc(CN3CCOCC3)n2C)cc1C | - | - | - | - | . | . | .
O=C(Nc1ccc(Cl)cc1)Nc1ccccc1C(=O)NCc1ccco1 | 14 | - | - | - | 20 | - | -
O=c1[nH]c(/C=C\c2ccc(O)cc2)nc(O)c1[N+](=O)[O-] | - | - | - | - | . | . | .
SMILES | TbMetRS inhib | UCH37 inh | Rin1-Abl PPI inh | ATG4B inh | Tb MetRS conf | Jurkat cytotox | Tb MetRS inh FP
Cc1cccc(C)c1-n1nnnc1-c1nc2cc3ccccc3cc2[nH]c1=O | 54 | . | . | . | 56 | 70 | 19
O=C1c2cccnc2-c2ncccc21 | - | - | - | - | . | . | .
CCOc1ccc2nc(NC(=O)CSc3nc(-c4ccccc4)c(C#N)c(=O)[nH]3)sc2c1 | - | - | - | - | . | . | .
Cn1cnc2cc(NCc3ccc(Cl)cc3)ccc21 | 7.2 | - | - | - | 16 | - | -
Cc1cccc(/C=C/c2onc(C)c2S(=O)(=O)N2CCC(C(=O)N3CCC(C)CC3)CC2)c1 | - | - | - | - | . | . | .
O=c1c2cc(Br)ccc2[nH]c(=S)n1Cc1ccccn1 | 10 | - | - | - | 21 | - | -
O=C(Nc1ccccc1)c1ccc(=O)n(Cc2ccc(F)c(F)c2)c1 | 9.6 | - | - | - | 18 | - | -
CC(C)(C)C(=O)C(Cc1ccccc1Cl)n1cncn1 (stereo not given) | - | - | - | - | . | . | .
Cc1cccc(C)c1-n1nnnc1-c1nc2cc(Br)ccc2[nH]c1=O | - | . | . | . | . | . | .
Cc1nccn1CC(O)COc1ccc(Cl)cc1Cl (stereo not given) | 9.5 | . | - | - | 11 | - | -
Nc1c(NC(=O)CC[n+]2ccccc2)cccc1[N+](=O)[O-] | 11 | . | - | - | 18 | - | -
N#CC1=C(N)Oc2cc(N)ccc2C1c1cccc(Br)c1 (stereo not given) | 34 | - | - | - | - | 75 | -
O=C(CSc1nc2ccccc2[nH]1)Nc1nc(-c2ccc(Br)cc2)cs1 | 20 | - | - | - | 36 | - | 71
Cc1ccc2nc(/C(C#N)=C/c3ccc(-c4ccccc4C(=O)O)o3)[nH]c2c1 | 6.0 | - | - | - | 22 | - | -
CC(C)C(C(=O)NCC1CCCO1)N(C(=O)CNS(=O)(=O)c1ccc(F)cc1)c1ccccc1 (stereo not given) | - | - | - | - | . | . | .
CC1=C(C(=O)Nc2cc(C(=O)NCCCOC(C)C)ccc2C)SCCO1 | - | - | - | - | . | . | .
O=C(O)c1cccc(Nc2cc(Cl)c3nonc3c2[N+](=O)[O-])c1 | - | - | - | - | . | . | .
CCOc1ccc(/C=C/C2=Cc3c(sc(NC(=O)CSc4n[nH]c(N)n4)c3C#N)C(C)(C)C2)cc1 | - | - | - | - | . | . | .
CCO[C@H]1OC(C(=O)NCc2nc3ccccc3[nH]2)=C[C@@H](C2CCCCC2)[C@@H]1CCCO | - | - | - | - | . | . | .
CCS(=O)(=O)N1CCN(c2ccc(Cl)cc2[N+](=O)[O-])CC1 | 5.7 | - | - | - | 14 | - | -
O=C(C1=C[C@@H](c2ccc(Br)cc2)C[C@@H](OCCCCO)O1)N1CCN(Cc2ccc3c(c2)OCO3)CC1 | 9.0 | 30 | - | - | 31 | - | -
CCOC(=O)c1sc2nc(C)c([N+](=O)[O-])c(COC)c2c1N | - | - | - | - | . | . | .
O=[N+]([O-])c1cccc(-c2nnnn2-c2cccc(F)c2)c1 | - | - | - | - | . | . | .
O=C(CSc1nc2ccccc2[nH]1)Nc1cccc(S(=O)(=O)N2CCOCC2)c1 | 40 | - | - | - | 40 | - | 18
NS(=O)(=O)c1ccc(CCNC(=O)CCCCCn2c(=S)[nH]c3ccc(Br)cc3c2=O)cc1 | 17 | - | - | - | 22 | - | -
COc1ccc(CCNC(=O)Cn2cnc3c(nnn3Cc3ccccc3F)c2=O)cc1OC | - | - | - | - | . | . | .
